Data reported in ChEMBL document CHEMBL1833886, “Synthesis and evaluation of furoxan-based nitric oxide-releasing derivatives of tetrahydroisoquinoline as anticancer and multidrug resistance reversal agents” (Bioorg Med Chem Lett, 2011).
Calls of active or inactive are those of the source. The calls are words filed in the database; no cut-off is given here.

Key:
[1] = Cytotoxicity against adriamycin-resistant human K562/A02 cells after 48 hrs by MTT assay; format: functional, cell-based; details: K562/A02, 48 h
Summary of the method: (§1)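 K562 and adriamycin-selected K562/A02 cells in RPMI 1640 with 10% fetal calf serum, 37 °C, 5% CO2; kept drug-free >14 days before assay. Log-phase cells at 1 × 10⁵/mL in 96-well plates, exposed to a range of compound concentrations (DMSO stock, final DMSO ≤0.1%) for 48 h. MTT added during last 4 h, formazan in DMSO, read at 570 nm. Duplicate wells, ≥3 experiments. IC50 by Bliss method.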

K562/A02 [2] = test: Induction of NO production in adriamycin-resistant human K562/A02 cells at 10 uM after 24 hrs by Griess assay; format: functional, cell-based
Summary of the method: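 K562/A02 cells (5 × 10⁶ per well) exposed in triplicate to 10 µM compound for 24 h, harvested and lysed. Lysates mixed with Griess reagent 30–300 min, absorbance at 570 nm. Nitrite/nitrate quantified against sodium nitrate standard curve; diluent-treated cells as background control. Mean SD of three separate experiments.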

K562 [3] = test: Cytotoxicity against human K562 cells after 48 hrs by MTT assay; format: functional, cell-based; details: K562, 48 h; summary of the method: as §1
K562/A02 [4] = test: Reversal of P-gp-mediated multidrug-resistance in adriamycin-resistant human K562/A02 cells at 10 uM after 48 hrs by MTT assay relative to adriamycin; format: cell-based
Summary of the method: (§2)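 Cells at 3 × 10⁴/well received graded adriamycin plus test compound (final 10 µM), 48 h at 37 °C, 5% CO2, then MTT read-out at 570 nm. Adriamycin IC50 by Bliss method. Fold reversal = IC50 of adriamycin alone / IC50 with modulator. Student's t test versus no modulator, P < 0.05.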

K562 [5] = test: Reversal of P-gp-mediated multidrug-resistance in human K562 cells at 10 uM after 48 hrs by MTT assay relative to adriamycin; format: cell-based; summary of the method: as §2
K562/A02 [6] = test: Inhibition of P-gp-mediated rhodamine-123 uptake in adriamycin-resistant human K562/A02 cells assessed as rhodamine-123 accumulation at 10 uM after 60 mins by flow cytometry; format: cell-based
Summary of the method: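 Rhodamine123 uptake in K562/A02 cells followed by fluorescence after treatment with 10 µM (final) modulator; verapamil group as reference, untreated control. Intracellular rhodamine123 read from a rhodamine123 standard curve, fluorescence taken as relative concentration. Student's t test, P < 0.05.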

Row | Compound | IC50 [1] | Activity (K562/A02 [2]) | IC50 (K562 [3]) | fold change (FC) (K562/A02 [4]) | fold change (FC) (K562 [5]) | inhibition (K562/A02 [6])
1 | CCCCCCCCN/C(=N/C#N)N1CCc2cc(OC)c(OC)cc2C1Cc1ccc(OC)c(OC)c1 (stereo not given) | > 500 µM | inactive | – | – | – | –
2 | COc1cc2c(cc1OC)C(COc1ccccc1)N(C(=O)CCC(=O)OCCCCCCOc1no[n+]([O-])c1S(=O)(=O)c1ccccc1)CC2 (stereo not given) | 13.5 µM | – | 1.79 µM | 3.15 | 1.2 | –
3 | COc1cc2c(cc1OC)CN(C(=O)CCC(=O)OCCOc1no[n+]([O-])c1S(=O)(=O)c1ccccc1)CC2 | 12.7 µM | – | 1.15 µM | 10.7 | 1.34 | –
4 | COc1ccc(CCN(C)CCCC(C#N)(c2ccc(OC)c(OC)c2)C(C)C)cc1OC (stereo not given) | – | – | – | 17.4 | 0.96 | –
5 | COc1cc2c(cc1OC)CN(C(=O)CCC(=O)OCC#CCOc1no[n+]([O-])c1S(=O)(=O)c1ccccc1)CC2 | 8.08 µM | – | 0.901 µM | 10.1 | 1.65 | –
6 | COc1cc2c(cc1OC)C(COc1ccccc1)N(C(=O)CCC(=O)OCCCCOc1no[n+]([O-])c1S(=O)(=O)c1ccccc1)CC2 (stereo not given) | 17.5 µM | – | 1.5 µM | 1.68 | 1.06 | –
7 | COc1cc2c(cc1OC)C(COc1ccccc1)N(C(=O)CCC(=O)OCCOc1no[n+]([O-])c1S(=O)(=O)c1ccccc1)CC2 (stereo not given) | 10.8 µM | – | 1.45 µM | 10.7 | 1.54 | –
8 | COc1cc2c(cc1OC)CN(C(=O)CCC(=O)OCCCCOc1no[n+]([O-])c1S(=O)(=O)c1ccccc1)CC2 | 11.8 µM | – | 1.56 µM | 1.85 | 1.5 | –
9 | COc1cc2c(cc1OC)C(Cc1cccc3ccccc13)N(C(=O)CCC(=O)OCCCCOc1no[n+]([O-])c1S(=O)(=O)c1ccccc1)CC2 (stereo not given) | 12.2 µM | Active | 1 µM | 17.4 | 1.47 | Active
10 | COc1ccc(CC2c3cc(OC)c(OC)cc3CCN2C(=O)CCC(=O)OCCCCCCOc2no[n+]([O-])c2S(=O)(=O)c2ccccc2)cc1OC (stereo not given) | 12.5 µM | – | 1.65 µM | 1.96 | 1.35 | –
11 | COc1cc2c(cc1OC)CN(C(=O)CCC(=O)OCCCCCCOc1no[n+]([O-])c1S(=O)(=O)c1ccccc1)CC2 | 14.6 µM | – | 1.73 µM | 3.2 | 1.09 | –
12 | COc1cc2c(cc1OC)C(Cc1cccc3ccccc13)N(C(=O)CCC(=O)OCCCCCCOc1no[n+]([O-])c1S(=O)(=O)c1ccccc1)CC2 (stereo not given) | 12.3 µM | – | 1.6 µM | 5.05 | 1.35 | –
13 | COc1cc2c(cc1OC)C(COc1ccccc1)N(C(=O)CCC(=O)OCC#CCOc1no[n+]([O-])c1S(=O)(=O)c1ccccc1)CC2 (stereo not given) | 6.36 µM | – | 0.892 µM | 1.73 | 1.73 | –
14 | COc1ccc(CC2c3cc(OC)c(OC)cc3CCN2C(=O)CCC(=O)OCCCCOc2no[n+]([O-])c2S(=O)(=O)c2ccccc2)cc1OC (stereo not given) | 13 µM | – | 1.93 µM | 1.88 | 1.1 | –
15 | COc1ccc(CC2c3cc(OC)c(OC)cc3CCN2C(=O)CCC(=O)OCCOc2no[n+]([O-])c2S(=O)(=O)c2ccccc2)cc1OC (stereo not given) | 11.3 µM | Active | 1.09 µM | 21.3 | 1.47 | Active
16 | COc1cc2c(cc1OC)C(Cc1cccc3ccccc13)N(C(=O)CCC(=O)OCC#CCOc1no[n+]([O-])c1S(=O)(=O)c1ccccc1)CC2 (stereo not given) | 7.5 µM | Active | 0.875 µM | 32 | 1.86 | Active
17 | COc1cccc2c1C(=O)c1c(O)c3c(c(O)c1C2=O)C[C@@](O)(C(=O)CO)C[C@@H]3O[C@H]1C[C@H](N)[C@H](O)[C@H](C)O1 [DOXORUBICIN] | 17.8 µM | – | – | – | – | –
18 | COc1cc2c(cc1OC)C(Cc1cccc3ccccc13)N(C(=O)CCC(=O)OCCOc1no[n+]([O-])c1S(=O)(=O)c1ccccc1)CC2 (stereo not given) | 9.98 µM | – | 1.03 µM | 2.02 | 1.59 | –
19 | COc1ccc(CC2c3cc(OC)c(OC)cc3CCN2C(=O)CCC(=O)OCC#CCOc2no[n+]([O-])c2S(=O)(=O)c2ccccc2)cc1OC (stereo not given) | 8.05 µM | – | 0.905 µM | 5.65 | 1.65 | –
